Converted amounts (≈) assume the structure as drawn.
Tests used:
K562 [1] = test: Cytostatic activity against chronic myelogenous leukemia cells (K-562) based on its ability to inhibit [3H]thymidine incorporation.; type: functional, cell-based; settings: Homo sapiens
Summary of the method: (§1)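 K-562 chronic myelogenous leukemia cells; cytostatic effect read as inhibition of [3H]thymidine incorporation. Reported as percent inhibition at 10 μg/mL, with EC50 derived only for the more toxic compounds.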

[2] = tested on: Mycobacterium tuberculosis; test: Concentration effecting 90% reduction of Mycobacterium tuberculosis strain Erdman, growth in monolayers of mouse bone marrow macrophages after 7 days; type: functional; settings: 168 h
[3] = tested on: Mycobacterium tuberculosis; test: Concentration effecting 99% reduction of Mycobacterium tuberculosis strain Erdman, growth in monolayers of mouse bone marrow macrophages after 7 days; type: functional; settings: 168 h
Lacticaseibacillus casei = test: Minimum Inhibitory Concentration against drug-resistant strain of Lactobacillus casei; type: functional
K562 [4] = test: Cytostatic activity against chronic myelogenous leukemia cells (K-562) based on its ability to inhibit [3H]thymidine incorporation; type: functional, cell-based; settings: Homo sapiens; summary of the method: as §1
[5] = tested on: Mycobacterium tuberculosis; test: Percent inhibition of Mycobacterium tuberculosis H37Rv at 6.25 µg/ml concentration in BACTEC 12B medium using microplate alamar blue assay; type: functional
Summary of the method: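 Primary screen at single concentration 6.25 μg/mL against M. tuberculosis H37Rv (ATCC 27294) in BACTEC 12B medium, read by microplate alamar blue assay; fluorescent compounds instead tested in BACTEC 460 radiometric system. Percent growth inhibition reported.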

[6] = Selectivity Index, SI = IC50:MIC.ND means not determined.; type: functional
K562 [7] = test: Cytostatic activity against chronic myelogenous leukemia cells (K-562) based on its ability to inhibit [3H]thymidine incorporation (at 1.0 g/ml); type: functional, cell-based; settings: Homo sapiens
Summary of the method: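 K-562 leukemia cells; inhibition of [3H]thymidine incorporation measured at 1.00 μg/mL instead of the usual 10 μg/mL because of low compound solubility.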

[8] = tested on: Mycobacterium tuberculosis; test: Antibacterial activity against Mycobacterium tuberculosis H37Rv in BACTEC 12B medium using microplate alamar blue assay; type: functional
Summary of the method: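 MIC against M. tuberculosis H37Rv (ATCC 27294) by microplate alamar blue assay (MABA) in BACTEC 12B medium; compounds reaching ≥90% inhibition in the primary screen were re-tested at lower concentrations. MIC defined as minimum concentration giving 90% inhibition of growth; rifampin reference.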

Vero = test: Minimum inhibitory concentration for testing cytotoxicity in VERO cells; type: functional, cell-based; settings: Chlorocebus sabaeus
Summary of the method: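 VERO cells exposed 72 h to compound at concentrations up to 62.5 μg/mL. Viability read by cellular MTT conversion to formazan, and an IC50 was derived.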

For `Clc1nc(-c2ccco2)c2ncn(Cc3ccccc3)c2n1`, the IC50 (K562 [1]) was 27 µg/mL (≈ 86.9 µM), the EC90 [2] was 0.038 µg/mL (≈ 0.122 µM) and the EC99 [3] was 8.46 µg/mL. The MIC (Lacticaseibacillus casei) was over 10 µg/mL.

With `Cn1cnc2c(-c3ccco3)ncnc21` the IC50 (K562 [4]) was under 10 µg/mL.

`CC(=O)OC[C@H]1O[C@@H](Cn2cnc3c(-c4ccccc4)ncnc32)[C@H](OC(C)=O)[C@@H]1OC(C)=O` showed an Inhibition [5] of 4%.

For `Clc1nc(-c2ccccc2)c2ncn(Cc3ccccc3)c2n1`, the IC50 (K562 [1]) was 76 µg/mL (≈ 237 µM).

In the case of `c1csc(-c2[nH]cnc3ncnc2-3)c1`, the IC50 (K562 [4]) was under 10 µg/mL.

For `c1ccc(Cn2cnc3c(-c4ccco4)ncnc32)cc1` [9-BENZYL-6-(FURAN-2-YL)-9H-PURINE], the Selectivity index [6] was 2.7 and the IC50 (K562 [4]) was 59 µg/mL (≈ 214 µM).

For `c1coc(-c2ncnc3c2ncn3CC2CCCCC2)c1`, the IC50 (K562 [4]) was 60 µg/mL (≈ 213 µM).

For `c1ccc(Cn2cnc3c(-c4ccccc4)ncnc32)cc1`, the IC50 (K562 [7]) was under 10 µg/mL.

For `c1ccc(-c2ncnc3c2ncn3C2CCOCC2)cc1`, the IC50 (K562 [4]) was under 10 µg/mL.

In the case of `OC[C@H]1OC(n2cnc3c(-c4ccco4)nc(Cl)nc32)[C@H](O)[C@@H]1O` (stereo partly drawn), the Inhibition [5] was 7% and the IC50 (K562 [1]) was 100 µg/mL (≈ 283 µM).

`CO[C@H]1/C=C/O[C@@]2(C)Oc3c(C)c(O)c4c(O)c(c(/C=N/N5CCN(C)CC5)c(O)c4c3C2=O)NC(=O)/C(C)=C\C=C\[C@H](C)[C@H](O)[C@@H](C)[C@@H](O)[C@@H](C)[C@H](OC(C)=O)[C@@H]1C` [RIFAMPIN] gave an MIC [8] of 0.25 µg/mL (≈ 0.304 µM).

`c1ccc(Cn2cnc3c(-c4cccs4)ncnc32)cc1` gave a Selectivity index [6] of over 1.6, an IC50 (Vero) of over 10 µg/mL and an IC50 (K562 [7]) of under 10 µg/mL.

For `OC[C@H]1OC(n2cnc3c(-c4ccco4)ncnc32)[C@H](O)[C@@H]1O` (stereo partly drawn), the Inhibition [5] was 0%.

Work on `OC[C@H]1O[C@@H](n2cnc3c(-c4ccccc4)ncnc32)[C@H](O)[C@@H]1O` yielded an IC50 (K562 [4]) of 99 µg/mL (≈ 302 µM).

For `c1ccc(CCn2cnc3c(-c4ccco4)ncnc32)cc1`, the IC50 (K562 [4]) was 53 µg/mL (≈ 183 µM).

Work on `C=CCn1cnc2c(-c3ccco3)ncnc21` yielded an IC50 (K562 [4]) of 11 µg/mL (≈ 48.6 µM).

Reference: ChEMBL document CHEMBL1135898, “Synthesis and antimycobacterial activity of 6-arylpurines: the requirements for the N-9 substituent in active antimycobacterial purines” (J Med Chem, 2002)
